Key:
IRF1 = assay: Immunoblot analysis of IRF1 in A.f-infected BMDMs; type: cell-based, mouse; settings: unprimed WT BMDMs incubated with NF-κB inhibitor during fungal infection
Procedure, shortened: (§1)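 Bone-marrow-derived macrophages from C57BL/6-background mice, 3×10^6 cells in DMEM with 10% FBS and 1% penicillin–streptomycin, left unprimed and given the NF-κB inhibitor class test compound. They were then infected with A. fumigatus A1160 conidia (malt-agar slants, 1 week) at MOI 20. Cells were lysed in 1× RIPA, and 15 μg protein was separated by SDS-PAGE, transferred to PVDF and probed for p-IκBα, total IκBα and IRF1 with HRP detection. Representative of ≥3 independent experiments.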

IκBα phosphorylation = assay: Immunoblot analysis of p-IκBα in A.f-infected BMDMs; type: cell-based, mouse; settings: unprimed WT BMDMs incubated with NF-κB inhibitor during fungal infection
Procedure, shortened: as §1

Structure (SMILES): Cc1ccc(S(=O)(=O)/C=C/C#N)cc1 [Bay 11-7082]
- IRF1 induction (IRF1): reduced
- phosphorylation of IκBα (IκBα phosphorylation): reduced
